Assay results: ChEMBL document CHEMBL3421608, “Discovery and optimization of a novel series of Dyrk1B kinase inhibitors to explore a MEK resistance hypothesis” (J Med Chem, 2015)
In brackets after ≈: the same amount, converted by molar mass.

Columns and labels:
[1] = target: Cyclin-dependent kinase 2 (Homo sapiens, UniProt P24941); assay: Inhibition of human recombinant full length C-terminal His6-tagged CDK2 expressed in baculovirus infected Sf21 insect cells using fluorescence substrate after 60 mins by caliper off-chip incubation mobility shift assay
[2] = target: T1, Dual specificity tyrosine-phosphorylation-regulated kinase 1B (Homo sapiens, UniProt Q9Y463); assay: Inhibition of recombinant Dyrk1B (unknown origin) using FITC-Asp-His-Thr-Gly-Phe-Leu-Thr-Glu-Tyr-Val-Ala-Thr-Arg-NH2 as substrate after 60 mins
[3] = target: Insulin-like growth factor 1 receptor (Homo sapiens, UniProt P08069); assay: Inhibition of human recombinant N-terminal His6-tagged IGF-1R using fluorescence substrate after 80 mins by caliper off-chip incubation mobility shift assay
[4] = target: T1, Dual specificity tyrosine-phosphorylation-regulated kinase 1B; assay: Inhibition of human full length C-terminal c-Myc tagged Dyrk1B phosphorylation overexpressed in monkey COS1 cells after 5 hrs by ELISA; type: cell-based, COS-1
[5] = Intrinsic clearance in Wistar Han rat hepatocytes assessed per 10^6 cells; type: ADME, cell-based, Hepatocyte; conditions: read-out: CLH
Method in brief: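 Intrinsic clearance in Wistar Han rat hepatocytes, expressed as μL/min/1 × 10⁶ cells.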

[6] = Clearance in Wistar Han rat plasma at 2 umol/kg; type: ADME, cell-free
[7] = target: T2, Dual specificity tyrosine-phosphorylation-regulated kinase 2 (Homo sapiens, UniProt Q92630); assay: Inhibition of GST-tagged Dyrk2 (unknown origin) expressed in Escherichia coli using [33P]ATP[gammaP]/DYRKtide as substrate after 5 mins by liquid scintillation counting analysis
T2 sequence (Q92630 whole entry): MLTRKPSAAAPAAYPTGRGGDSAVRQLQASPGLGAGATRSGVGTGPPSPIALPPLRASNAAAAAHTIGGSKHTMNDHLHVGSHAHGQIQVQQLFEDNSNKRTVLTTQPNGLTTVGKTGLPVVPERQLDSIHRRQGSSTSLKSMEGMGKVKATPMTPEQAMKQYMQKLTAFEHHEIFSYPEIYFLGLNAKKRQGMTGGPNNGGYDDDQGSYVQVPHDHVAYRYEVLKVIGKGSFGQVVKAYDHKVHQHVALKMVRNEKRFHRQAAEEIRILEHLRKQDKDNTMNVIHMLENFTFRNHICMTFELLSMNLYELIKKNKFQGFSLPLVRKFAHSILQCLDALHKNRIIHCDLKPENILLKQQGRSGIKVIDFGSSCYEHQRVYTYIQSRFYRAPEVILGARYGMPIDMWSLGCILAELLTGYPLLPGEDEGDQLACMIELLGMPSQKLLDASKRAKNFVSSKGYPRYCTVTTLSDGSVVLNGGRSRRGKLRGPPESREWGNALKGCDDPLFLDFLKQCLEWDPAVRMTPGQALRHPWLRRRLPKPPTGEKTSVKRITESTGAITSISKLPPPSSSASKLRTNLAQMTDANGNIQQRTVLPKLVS

[8] = target: T3, Dual specificity tyrosine-phosphorylation-regulated kinase 4 (Homo sapiens, UniProt Q9NR20); assay: Inhibition of GST-tagged Dyrk4 (unknown origin) expressed in Escherichia coli using [33P]ATP[gammaP]/DYRKtide as substrate after 5 mins by liquid scintillation counting analysis
T3 sequence (Q9NR20 whole entry): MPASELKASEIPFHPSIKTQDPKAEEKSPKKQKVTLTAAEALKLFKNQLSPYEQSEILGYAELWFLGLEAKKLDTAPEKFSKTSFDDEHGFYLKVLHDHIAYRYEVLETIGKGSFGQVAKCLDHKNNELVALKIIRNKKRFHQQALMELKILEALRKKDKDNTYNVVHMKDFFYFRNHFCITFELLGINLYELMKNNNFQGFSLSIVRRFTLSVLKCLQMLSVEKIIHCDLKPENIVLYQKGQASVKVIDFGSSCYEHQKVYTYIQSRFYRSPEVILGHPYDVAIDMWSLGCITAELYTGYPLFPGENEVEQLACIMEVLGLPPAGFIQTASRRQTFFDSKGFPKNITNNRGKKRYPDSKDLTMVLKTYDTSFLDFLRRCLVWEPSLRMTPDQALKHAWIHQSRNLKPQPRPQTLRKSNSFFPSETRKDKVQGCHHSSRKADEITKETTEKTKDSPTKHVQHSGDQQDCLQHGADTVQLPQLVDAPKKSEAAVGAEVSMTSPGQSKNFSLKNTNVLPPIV

[9] = Oral bioavailability in Wistar Han rat at 3 umol/kg; type: ADME, organism-based; conditions: in vivo
[10] = Aqueous solubility of the compound at pH 7.4; type: physicochemical; conditions: buffer
[11] = Clearance in Wistar Han rat blood at 2 umol/kg; type: ADME, tissue-based; conditions: whole blood
Homo sapiens = organism: Homo sapiens; assay: Selectivity ratio of IC50 for human recombinant N-terminal His6-tagged IGF-1R to IC50 for recombinant Dyrk1B (unknown origin)
[12] = target: T4, Dual specificity protein kinase TTK (Homo sapiens, UniProt P33981); assay: Inhibition of human wild-type TTK (514 to 795) expressed in insect sf9 cells
T4 sequence (P33981 whole entry): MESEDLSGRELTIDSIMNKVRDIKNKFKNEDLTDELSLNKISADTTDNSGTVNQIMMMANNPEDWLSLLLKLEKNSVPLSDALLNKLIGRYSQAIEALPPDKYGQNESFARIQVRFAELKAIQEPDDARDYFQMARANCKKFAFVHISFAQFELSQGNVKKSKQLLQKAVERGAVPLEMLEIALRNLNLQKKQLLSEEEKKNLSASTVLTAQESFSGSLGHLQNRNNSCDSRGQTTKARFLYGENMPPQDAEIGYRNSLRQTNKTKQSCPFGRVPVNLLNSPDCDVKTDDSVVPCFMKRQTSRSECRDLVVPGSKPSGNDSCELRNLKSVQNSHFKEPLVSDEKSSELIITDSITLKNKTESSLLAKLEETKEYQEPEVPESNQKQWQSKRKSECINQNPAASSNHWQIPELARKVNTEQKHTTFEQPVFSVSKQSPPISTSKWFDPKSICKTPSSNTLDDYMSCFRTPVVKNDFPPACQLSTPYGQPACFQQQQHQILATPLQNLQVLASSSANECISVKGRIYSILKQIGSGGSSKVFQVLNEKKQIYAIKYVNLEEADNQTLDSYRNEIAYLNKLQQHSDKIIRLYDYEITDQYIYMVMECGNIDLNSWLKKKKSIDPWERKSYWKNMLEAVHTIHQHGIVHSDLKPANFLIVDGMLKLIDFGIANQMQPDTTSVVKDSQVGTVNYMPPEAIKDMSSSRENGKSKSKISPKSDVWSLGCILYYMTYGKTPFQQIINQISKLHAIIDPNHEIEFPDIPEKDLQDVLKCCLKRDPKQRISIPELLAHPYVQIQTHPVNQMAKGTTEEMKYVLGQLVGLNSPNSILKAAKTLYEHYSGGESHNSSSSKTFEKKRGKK

T1 sequence (Q9Y463 whole entry): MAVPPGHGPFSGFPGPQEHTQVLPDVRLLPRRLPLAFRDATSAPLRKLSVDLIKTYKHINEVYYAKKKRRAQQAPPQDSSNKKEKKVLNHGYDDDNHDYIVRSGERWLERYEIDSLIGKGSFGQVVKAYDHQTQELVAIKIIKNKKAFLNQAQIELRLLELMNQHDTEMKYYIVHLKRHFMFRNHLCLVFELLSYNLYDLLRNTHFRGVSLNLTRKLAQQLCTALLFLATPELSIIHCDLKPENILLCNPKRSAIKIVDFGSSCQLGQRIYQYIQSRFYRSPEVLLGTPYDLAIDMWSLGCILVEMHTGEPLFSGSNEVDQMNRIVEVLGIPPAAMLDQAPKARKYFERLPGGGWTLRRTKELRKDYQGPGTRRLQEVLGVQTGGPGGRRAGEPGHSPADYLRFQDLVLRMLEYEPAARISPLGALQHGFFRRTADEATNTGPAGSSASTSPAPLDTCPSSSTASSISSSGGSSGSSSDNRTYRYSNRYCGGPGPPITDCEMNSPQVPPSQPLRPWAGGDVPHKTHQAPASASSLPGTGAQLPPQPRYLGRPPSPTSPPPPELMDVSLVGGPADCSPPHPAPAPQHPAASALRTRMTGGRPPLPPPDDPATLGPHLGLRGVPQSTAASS
Insulin-like growth factor 1 receptor, sequence (P08069 31-736 limits assumed): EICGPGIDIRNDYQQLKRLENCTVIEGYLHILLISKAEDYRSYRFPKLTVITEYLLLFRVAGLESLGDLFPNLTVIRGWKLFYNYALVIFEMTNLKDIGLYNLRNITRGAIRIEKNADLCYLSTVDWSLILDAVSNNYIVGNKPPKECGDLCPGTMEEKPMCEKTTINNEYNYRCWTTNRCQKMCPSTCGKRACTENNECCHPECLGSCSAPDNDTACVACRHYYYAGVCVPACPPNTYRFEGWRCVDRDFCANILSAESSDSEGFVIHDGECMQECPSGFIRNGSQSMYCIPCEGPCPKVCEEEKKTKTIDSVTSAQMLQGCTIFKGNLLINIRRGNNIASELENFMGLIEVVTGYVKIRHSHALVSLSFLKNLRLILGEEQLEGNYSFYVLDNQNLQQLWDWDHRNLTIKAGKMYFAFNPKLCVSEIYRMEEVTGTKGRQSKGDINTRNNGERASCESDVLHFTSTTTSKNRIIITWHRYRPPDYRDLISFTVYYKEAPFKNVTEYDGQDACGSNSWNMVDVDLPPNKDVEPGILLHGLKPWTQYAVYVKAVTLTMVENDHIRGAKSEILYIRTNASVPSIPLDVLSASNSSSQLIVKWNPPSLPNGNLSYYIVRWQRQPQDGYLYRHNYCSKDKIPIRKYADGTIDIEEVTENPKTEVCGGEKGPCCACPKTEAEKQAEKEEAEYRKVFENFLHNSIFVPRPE
Insulin-like growth factor 1 receptor, sequence (P08069 741-1367 limits assumed): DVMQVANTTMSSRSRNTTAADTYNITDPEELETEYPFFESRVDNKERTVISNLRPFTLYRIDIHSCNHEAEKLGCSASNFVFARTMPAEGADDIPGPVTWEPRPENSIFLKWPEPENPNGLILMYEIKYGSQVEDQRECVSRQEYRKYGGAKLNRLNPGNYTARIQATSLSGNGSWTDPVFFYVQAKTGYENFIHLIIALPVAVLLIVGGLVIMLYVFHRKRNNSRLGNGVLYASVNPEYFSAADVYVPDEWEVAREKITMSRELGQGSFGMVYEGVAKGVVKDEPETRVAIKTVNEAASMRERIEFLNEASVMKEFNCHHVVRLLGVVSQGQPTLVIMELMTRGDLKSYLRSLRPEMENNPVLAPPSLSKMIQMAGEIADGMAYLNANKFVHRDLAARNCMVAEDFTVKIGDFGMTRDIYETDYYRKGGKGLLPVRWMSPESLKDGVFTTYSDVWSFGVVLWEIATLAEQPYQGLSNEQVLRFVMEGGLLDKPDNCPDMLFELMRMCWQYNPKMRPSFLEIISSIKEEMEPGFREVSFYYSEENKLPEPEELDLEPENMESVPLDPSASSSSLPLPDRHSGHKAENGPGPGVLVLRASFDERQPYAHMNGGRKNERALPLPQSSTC

Structure (SMILES) | IC50 [1] [µM] | IC50 [2] [µM] | IC50 [3] [µM] | IC50 [4] [µM] | hepatocyte CLint [5] [µL/min/1e6 cells] | clearance [6] [L/h/kg] | IC50 [7] [µM] | IC50 [8] [µM] | bioavailability [9] [%] | solubility [10] [µM] | clearance [11] [L/h/kg] | Ratio IC50 (Homo sapiens) | IC50 [12] [µM]
CN1CCN(c2ccc(Nc3ncc(Cl)c(-c4c[nH]c5cnccc45)n3)cc2)CC1 | 0.02 | 0.025 | 0.03 |  |  |  |  |  |  |  |  |  | 
c1cc2c(-c3ccnc4[nH]ccc34)c[nH]c2cn1 | 0.314 | 0.003 | 7.99 | 0.378 |  |  |  |  |  |  |  |  | 
COc1cc(N2CCN(C(C)=O)CC2)ccc1Nc1cc(-c2c[nH]c3cnccc23)ncn1 | 14.1 | 0.016 | 40.5 |  | 9 | 14.3 |  |  |  |  |  |  | 
O=C(NC1CCCC1)c1ccc(-c2cc(-c3cc4c([nH]3)CCNC4=O)ccn2)cc1 |  | 0.043 |  |  |  |  |  |  |  |  |  |  | 
COc1ccc2c(c1)[nH]c1c(C)nccc12 [HARMINE] |  |  |  |  |  |  | 2 | 74 |  |  |  |  | 
COc1cc(N2CCN(C(C)=O)CC2)ccc1Nc1cc(-c2cn(C)c3cnccc23)ncn1 | 14.8 | 0.034 | > 100 |  | 11 | 0.96 |  |  | 5 | 53 (≈ 24.2 µg/mL) |  |  | 
Cc1nccc(-c2c[nH]c3cnccc23)n1 | 38.4 | 0.017 | > 100 | 3.07 |  |  |  |  |  |  |  |  | 
CN1CCN(c2ccc(Nc3cc(-c4c[nH]c5ccccc45)ncn3)cc2)CC1 | 33.2 | 0.085 | 2.41 | 9.96 | 49 |  |  |  | 13 |  | 2.52 | 28 | 
COc1cc(N2CCN(C)CC2)ccc1Nc1nccc(-c2cn(C)c3c(C)nccc23)n1 | 13.7 | 0.009 | 3.17 | 0.168 | 6 | 1.44 |  |  | 14 | 4 (≈ 1.77 µg/mL) |  |  | 
CS(=O)(=O)c1ccc(-c2nccc(-c3c[nH]c4cnccc34)n2)cc1 | 16.9 | 0.021 | > 100 | 0.898 | 129 |  |  |  | 0 |  |  |  | 
COc1cc(OC2CCN(C)CC2)ccc1Nc1nccc(-c2c[nH]c3cnccc23)n1 |  | 0.14 | 3.3 |  |  |  |  |  |  |  |  |  | 0.02
